The test system of experiment [1] is Escherichia coli. In words: In vivo protection against gram-negative Escherichia coli vogel in mouse after subcutaneous administration. Particulars: sc, read-out: PD50.
Experiment [2] relates to Escherichia coli. Put plainly: In vivo protection against gram-negative Escherichia coli vogel in mouse after oral administration. To be noted: read-out: PD50.
Experiment [3] has as its system Streptococcus pneumoniae. In words: In vivo protection against gram-positive Streptococcus pneumonia (SV-1) in mouse after oral administration. It counts as functional. Particulars: read-out: PD50.
In experiment [4] the test system is Streptococcus pneumoniae. Put plainly: In vivo protection against gram-positive Streptococcus pneumonia (SV-1) in mouse after subcutaneous administration. It counts as functional. To be noted: sc, read-out: PD50.
A short description of experiment [5]: Compound evaluated in vitro against five gram-positive bacterial strains and geometric means of the minimum inhibitory concentrations (MIC) reported. It is filed as functional. More on the design: unit not given here. The essentials: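 Geometric mean MIC across five Gram-positive strains, taken as antilog of the averaged log MIC values.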
Another experiment addresses DNA gyrase (Escherichia coli, UniProt P0AES4+P0AES6). Put plainly: Compound evaluated in vitro for the ability to inhibit gyrase. It counts as protein-complex assay. Particulars: read-out: I50 (converted). The essentials:
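DNA gyrase isolated from Escherichia coli H560 cells; inhibition given as I50.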

Experiment [6] is described as follows: Compound evaluated in vitro against five gram-negative bacterial strains and geometric means of the minimum inhibitory concentrations (MIC) reported. More on the design: unit not given here. It counts as functional. The essentials: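 Geometric mean MIC across five Gram-negative strains (E. coli H560, E. coli Vogel, Enterobacter cloacae MA 2646, Klebsiella pneumoniae MGH-2, Proteus rettgeri M1771). Mean taken as antilog of the averaged log MIC values.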

Regarding `O=C(O)c1cn(C2CC2)c2cc(N3CC4CCCC3CN4)c(F)cc2c1=O` (stereo not given), the ED50 is 1.6 mg/kg in the experiment with Escherichia coli [1], 5.7 mg/kg in the experiment with Escherichia coli [2], more than 100 mg/kg in the experiment with Streptococcus pneumoniae [3] and 6.6 mg/kg in the experiment on Streptococcus pneumoniae [4]. The MIC in experiment [5] was determined as 0.06; in experiment [6] it was 0.08. For the same molecule, the IC50 on DNA gyrase is 4.85 µM.

For the molecule `Nc1c(F)c(N2CC3CCCC2CN3)c(F)c2c1c(=O)c(C(=O)O)cn2C1CC1` (stereo not given), the ED50 stood at 0.7 mg/kg in the experiment with Escherichia coli [1], 4.8 mg/kg with Escherichia coli [2], 35 mg/kg in the experiment on Streptococcus pneumoniae [3] and 6.3 mg/kg in the experiment with Streptococcus pneumoniae [4]. The MIC in experiment [5] is 0.03; in experiment [6] it was 0.04. Further, on DNA gyrase, the IC50 was 2.23 µM.

Take `O=C(O)c1cn(C2CC2)c2cc(N3C[C@H]4CC3CN4)c(F)cc2c1=O`: the ED50 in the experiment on Escherichia coli [1] was 0.6 mg/kg; in the experiment with Escherichia coli [2], 5.5 mg/kg; in the experiment with Streptococcus pneumoniae [3], more than 100 mg/kg; with Streptococcus pneumoniae [4], 51 mg/kg. The values for the MIC in experiment [5] and in experiment [6] were 0.79 and 0.1, respectively. In addition, the IC50 at DNA gyrase is 8.15 µM.

As to `O=C(O)c1cn(C2CC2)c2cc(N3CC4CCC3CN4)c(F)cc2c1=O` (stereo not given), the ED50 with Escherichia coli [1] is 0.7 mg/kg; with Escherichia coli [2] it was 5.5 mg/kg; in the experiment with Streptococcus pneumoniae [3], more than 100 mg/kg; in the experiment with Streptococcus pneumoniae [4], 24 mg/kg. Also, the MIC in experiment [5] is recorded as 0.1; in experiment [6], 0.08. The IC50 on DNA gyrase was 4.2 µM.

Consider `O=C(O)c1cn(C2CC2)c2nc(N3CC4CCC3CN4)c(F)cc2c1=O` (stereo not given), for which the ED50 in the experiment on Escherichia coli [1] was 0.7 mg/kg; in the experiment on Escherichia coli [2] it was 1.7 mg/kg; in the experiment with Streptococcus pneumoniae [3], more than 100 mg/kg; in the experiment on Streptococcus pneumoniae [4] it was 15.1 mg/kg. Further, the MIC in experiment [5] is 0.11; in experiment [6] it was 0.13. Also, the IC50 on DNA gyrase is 17.6 µM.

On to `O=C(O)c1cn(C2CC2)c2c(F)c(N3CC4CCCC3CN4)c(F)cc2c1=O` (stereo not given), for which the ED50 with Escherichia coli [1] was found to be 1.1 mg/kg; in the experiment on Escherichia coli [2], 2.9 mg/kg; with Streptococcus pneumoniae [3], 48.5 mg/kg; in the experiment with Streptococcus pneumoniae [4], 11.9 mg/kg. For the same molecule, the MIC in experiment [5] and in experiment [6] was 0.15 each time. The IC50 on DNA gyrase is 7.45 µM.

Regarding `N[C@H]1C[C@H]2CC[C@@H](C1)N2c1c(F)cc2c(=O)c(C(=O)O)cn(C3CC3)c2c1F`, the ED50 with Escherichia coli [1] stood at 0.75 mg/kg; with Escherichia coli [2], 1.8 mg/kg; with Streptococcus pneumoniae [3] it was 8.5 mg/kg; with Streptococcus pneumoniae [4], 3.1 mg/kg. Also, the MIC is 0.03 in experiment [5] and 0.05 in experiment [6]. Besides, on DNA gyrase, the IC50 was 9.76 µM.

Take `O=C(O)c1cn(C2CC2)c2c(F)c(N3CCN4CCC3C4)c(F)cc2c1=O` (stereo not given): the ED50 in the experiment with Escherichia coli [1] worked out at 0.2 mg/kg; with Escherichia coli [2], 0.5 mg/kg; in the experiment on Streptococcus pneumoniae [3] it was 32 mg/kg; in the experiment with Streptococcus pneumoniae [4], 11 mg/kg. Also, the figures for the MIC in experiment [5] and in experiment [6] were 0.15 and 0.04, respectively. Also, the IC50 at DNA gyrase was 7.73 µM.

For `Cl.O=C(O)c1cn(C2CC2)c2nc(N3CC4CCCC3CN4)c(F)cc2c1=O` (stereo not given), the ED50 in the experiment with Escherichia coli [1] was 0.8 mg/kg; in the experiment with Escherichia coli [2] it was 2.3 mg/kg; in the experiment on Streptococcus pneumoniae [3], 25 mg/kg; in the experiment with Streptococcus pneumoniae [4], 18 mg/kg. The MIC in experiment [5] amounted to 0.09; in experiment [6] it was 0.08. Moreover, at DNA gyrase, the IC50 was 7.34 µM.

As to `CN1CC2C[C@@H]1CN2c1nc2c(cc1F)c(=O)c(C(=O)O)cn2C1CC1.Cl`, the ED50 with Escherichia coli [1] was found to be 0.3 mg/kg; in the experiment on Escherichia coli [2], 0.5 mg/kg; with Streptococcus pneumoniae [3], 23 mg/kg; in the experiment with Streptococcus pneumoniae [4] it was 25 mg/kg. For the same molecule, the MIC in experiment [5] was found to be 0.35; in experiment [6], 0.08. The IC50 at DNA gyrase was 9.62 µM.

Values taken from ChEMBL document CHEMBL1125245, “Quinolone antibacterials: preparation and activity of bridged bicyclic analogues of the C7-piperazine” (J Med Chem, 1991).
